Values after ≈ are worked out from the molar mass of the structure shown.
How the values were obtained:
[1] = tested on: Ehrlich; assay: Antitumor activity against mouse Ehrlich ascites carcinoma cells at 100 ug/ml relative to doxorubicin after 2 hrs; assay type: functional
How it was run: (§1)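 Ehrlich ascites carcinoma cell suspension was exposed to compound for 2 h. Percent nonviable cells was scored by trypan blue dye exclusion. Potency was calculated from the percentage change relative to doxorubicin, which served as reference. Data are means with SE. Treated and control tubes were compared by one-way ANOVA with Duncan's multiple range test.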

[2] = tested on: Ehrlich; assay: Antitumor activity against mouse Ehrlich ascites carcinoma cells at 50 ug/ml relative to doxorubicin after 2 hrs; assay type: functional; how it was run: as §1
[3] = tested on: Ehrlich; assay: Antitumor activity against mouse Ehrlich ascites carcinoma cells at 25 ug/ml relative to doxorubicin after 2 hrs; assay type: functional; how it was run: as §1
[4] = tested on: Ehrlich; assay: Antitumor activity against mouse Ehrlich ascites carcinoma cells; assay type: functional, cell-based
How it was run: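 Ehrlich ascites carcinoma cell suspension was exposed to test compound at three levels (25, 50, 100) for 2 h. Nonviable cells were counted by trypan blue exclusion, using a 1:10 water dilution of a 1 g/100 ml dye stock. The IC50 was calculated against a saline control group. Doxorubicin served as positive control.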

| Structure (SMILES) | IC50 [4] [µg/mL] | Activity [1] [%] | Activity [2] [%] | Activity [3] [%] |
| --- | --- | --- | --- | --- |
| COc1cccc2c1C(=O)c1c(O)c3c(c(O)c1C2=O)C[C@@](O)(C(=O)CO)C[C@@H]3O[C@H]1C[C@H](N)[C@H](O)[C@H](C)O1 [DOXORUBICIN] | 35 (≈ 64.4 µM) | 100 | 55 | 20 |
| Cc1c(C(=O)/C=C/N(C)C)c(C(=O)Nc2ccccc2)nn1-c1ccccc1 | > 100 | 10 | 5 | 0 |
| Cc1c(C(=O)c2cn(-c3ccccc3)nc2-c2ccccc2)c(C(=O)Nc2ccccc2)nn1-c1ccccc1 |  | 0 | 0 | 0 |
| CCOC(=O)c1nn(-c2ccc(Br)cc2)cc1C(=O)c1c(C(=O)Nc2ccccc2)nn(-c2ccccc2)c1C | > 100 | 20 | 10 | 0 |
| CCOC(=O)c1nn(-c2ccc([N+](=O)[O-])cc2)cc1C(=O)c1c(C(=O)Nc2ccccc2)nn(-c2ccccc2)c1C |  | 0 | 0 | 0 |
| CC(=O)c1c(C(=O)Nc2ccccc2)nn(-c2ccccc2)c1C |  | 0 | 0 | 0 |

Now from value to molecule, other results behind:

| IC50 [4] [µg/mL] | Structure (SMILES) | Activity [1] [%] | Activity [2] [%] | Activity [3] [%] |
| --- | --- | --- | --- | --- |
| > 100 | CC(=O)c1nn(-c2ccc(C)cc2)cc1C(=O)c1c(C(=O)Nc2ccccc2)nn(-c2ccccc2)c1C | 10 | 5 | 0 |
| > 100 | CCOC(=O)c1nn(-c2ccccc2)cc1C(=O)c1c(C(=O)Nc2ccccc2)nn(-c2ccccc2)c1C | 10 | 0 | 0 |
| > 100 | CC(=O)c1nn(-c2ccccc2)cc1C(=O)c1c(C(=O)Nc2ccccc2)nn(-c2ccccc2)c1C | 20 | 5 | 0 |
| 100 (≈ 199 µM) | CC(=O)c1nn(-c2cccc(C)c2)cc1C(=O)c1c(C(=O)Nc2ccccc2)nn(-c2ccccc2)c1C | 20 | 10 | 0 |
| > 100 | CC(=O)c1nn(-c2ccc(Br)cc2)cc1C(=O)c1c(C(=O)Nc2ccccc2)nn(-c2ccccc2)c1C | 25 | 15 | 0 |
| 70 (≈ 124 µM) | Cc1c(C(=O)c2cn(-c3ccccc3)nc2C(=O)Nc2ccccc2)c(C(=O)Nc2ccccc2)nn1-c1ccccc1 | 35 | 20 | 5 |

— ChEMBL document CHEMBL1143141, “Regioselective synthesis and antitumor screening of some novel N-phenylpyrazole derivatives” (Bioorg Med Chem, 2008)
